Results published in publication PMC4422293 (Drug Design, Development and Therapy, 2015).
Where two headings read alike, the source gives them in different places.

What was measured:
[1] = system: Enterobacter aerogenes ATCC 13048; test: MIC by broth dilution; format: cell-based; conditions: Klebsiella aerogenes, ATCC13048
[2] = system: Enterobacter cloacae ATCC 13047; test: MIC by broth dilution; format: cell-based; conditions: ATCC13047
[3] = Surface plasmon resonance binding to immobilized 3-Lipid II
Procedure, shortened: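 SPR was run at 25°C on a Biacore T100. About 50 RU of farnesyl (3-isoprene) Lipid II was amine-coupled to a CM5 chip. Running buffer was 10 mM HEPES, 150 mM NaCl, 0.05% P20, pH 7.4 (±3 mM EDTA) with 10% DMSO. Screening injections were at 10 μM, with control-cell subtraction and 30 s regeneration in 50 mM NaOH. Kd came from binding isotherms, averaged over three assays.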

[4] = system: S. aureus HFH-30123 (MRSA); test: MIC by broth dilution; format: cell-based; conditions: Staphylococcus aureus
S. aureus = test: Antibacterial activity / killing of S. aureus; format: cell-based; conditions: Staphylococcus aureus
[5] = system: DNA, cell wall, protein, and lipid synthesis in S. aureus NCTC 8325; test: Macromolecular synthesis assays, all pathways; format: cell-based, Staphylococcus aureus
[6] = system: Pseudomonas aeruginosa X13273; test: MIC by broth dilution; format: cell-based
[7] = system: Acinetobacter baumannii BAA-1605; test: MIC by broth dilution; format: cell-based; conditions: BAA1605
[8] = system: Enterococcus faecium EF1509 (VRE); test: MIC by broth dilution; format: cell-based
[9] = system: Acinetobacter baumannii ATCC 19606; test: MIC by broth dilution; format: cell-based; conditions: ATCC19606, Table 4, mean of three replicates
[10] = system: Staphylococcus aureus 1094 (MRSA); test: MIC by broth dilution; format: cell-based
P. aeruginosa ATCC 27853 = test: MIC by broth dilution; format: cell-based; conditions: Pseudomonas aeruginosa, ATCC27853
[11] = system: Klebsiella pneumoniae NR-15410 (KPC); test: MIC by broth dilution; format: cell-based
[12] = Cytotoxicity against mammalian cells; format: cell-based; conditions: human, HeLa cells (ATCC CCL-2.2)
Procedure, shortened: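 HeLa cells (ATCC CCL-2.2) were exposed to the test compound for 72 h. CC50 is the concentration giving a half-maximal decrease in viability, averaged over two replicate assays.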

E. faecium F118 (VRE) = test: MIC by broth dilution; format: cell-based; conditions: Enterococcus faecium
[13] = system: K. pneumoniae NR-15411 (KPC); test: MIC by broth dilution; format: cell-based; conditions: Klebsiella pneumoniae
[14] = system: Staphylococcus aureus (VISA) ATCC 700699; test: MIC by broth dilution; format: cell-based; conditions: Table S2; unit not given
S. aureus (VISA) NRS22 = test: MIC by broth dilution; format: cell-based, Staphylococcus aureus; conditions: Table S2; unit not given
[15] = system: Staphylococcus aureus (USA300) MRSA; test: MIC by broth dilution; format: cell-based; conditions: Table S2; unit not given
[16] = read-out: Lipid II binding (Kd), Table 4, averages of three replicate assays

**Q.** Which MIC [1] does the source give for `CC(C)C[n+]1c(/C=C/C=C2/N(C)c3ccccc3C2(C)C)cc(-c2ccccc2)cc1-c1ccccc1.F[B-](F)(F)F` [SF-5-331, 1-Isobutyl-2,4-diphenyl-6-((1E,3E)-3-(1,3,3-trimethylindolin-2-ylidene)prop-1-en-1-yl)pyridin-1-ium tetrafluoroborate] here?
**A.** Its MIC is 32 µg/mL.

**Q.** And the MIC [2]?
**A.** Its MIC is 32 µg/mL.

**Q.** And the Kd [3, 16]?
**A.** Its Kd is 0.34 ± 0.24 µM.

**Q.** And the MIC [4]?
**A.** Its MIC is 1 µg/mL.

**Q.** What about the MIC (S. aureus) of the same molecule?
**A.** The MIC was 1 µg/mL.

**Q.** And the “inhibition of macromolecular synthesis pathways” value [5]?
**A.** Its value is “inhibited all pathways at low concentrations”.

**Q.** What about the MIC [6] of the same molecule?
**A.** The MIC was 8 µg/mL.

**Q.** And the MIC [7]?
**A.** The MIC was 8 µg/mL.

**Q.** And the MIC [8]?
**A.** Its MIC is 0.5 µg/mL.

**Q.** What about the MIC [9] of the same molecule?
**A.** The MIC was 8 µg/mL.

**Q.** And the MIC [10]?
**A.** The MIC was 1 µg/mL.

**Q.** What about the MIC (P. aeruginosa ATCC 27853) of the same molecule?
**A.** Its MIC is 32 µg/mL.

**Q.** And the MIC [11]?
**A.** The MIC was 16 µg/mL.

**Q.** And the CC50 at 72 h [12]?
**A.** Its CC50 at 72 h is 0.26 µg/mL.

**Q.** And the MIC (E. faecium F118 (VRE))?
**A.** The MIC was 2 µg/mL.

**Q.** What about the MIC [13] of the same molecule?
**A.** Its MIC is 32 µg/mL.

**Q.** For `CN(C)CC[n+]1c(/C=C/C=C2/N(C)c3ccccc3C2(C)C)cc(-c2ccccc2)cc1-c1ccccc1.F[B-](F)(F)F` [SF-5-334, 1-(2-(Dimethylamino)ethyl)-2,4-diphenyl-6-((1E,3E)-3-(1,3,3-trimethylindolin-2-ylidene)prop-1-en-1-yl) pyridin-1-ium tetrafluoroborate], which MIC [1] is on record?
**A.** The MIC was at least 32 µg/mL.

**Q.** What about the MIC [2] of the same molecule?
**A.** Its MIC is at least 32 µg/mL.

**Q.** And the Kd [3, 16]?
**A.** Its Kd is 1.9 ± 0.86 µM.

**Q.** What about the MIC [4] of the same molecule?
**A.** The MIC was 16 µg/mL.

**Q.** What about the MIC [6] of the same molecule?
**A.** The MIC was at least 32 µg/mL.

**Q.** What about the MIC [7] of the same molecule?
**A.** Its MIC is 32 µg/mL.

**Q.** And the MIC [8]?
**A.** Its MIC is 8 µg/mL.

**Q.** And the MIC [9]?
**A.** The MIC was 32 µg/mL.

**Q.** What about the MIC [10] of the same molecule?
**A.** The MIC was 16 µg/mL.

**Q.** And the MIC (P. aeruginosa ATCC 27853)?
**A.** Its MIC is at least 32 µg/mL.

**Q.** And the MIC [11]?
**A.** Its MIC is at least 32 µg/mL.

**Q.** What about the CC50 at 72 h [12] of the same molecule?
**A.** Its CC50 at 72 h is 2.25 µg/mL.

**Q.** What about the MIC (E. faecium F118 (VRE)) of the same molecule?
**A.** The MIC was 32 µg/mL.

**Q.** What about the MIC [13] of the same molecule?
**A.** The MIC was at least 32 µg/mL.

**Q.** What does the source list for `CN[C@H](CC(C)C)C(=O)N[C@H]1C(=O)N[C@@H](CC(N)=O)C(=O)N[C@H]2C(=O)N[C@H]3C(=O)N[C@H](C(=O)N[C@H](C(=O)O)c4cc(O)cc(O)c4-c4cc3ccc4O)[C@H](O)c3ccc(c(Cl)c3)Oc3cc2cc(c3O[C@@H]2O[C@H](CO)[C@@H](O)[C@H](O)[C@H]2O[C@H]2C[C@](C)(N)[C@H](O)[C@H](C)O2)Oc2ccc(cc2Cl)[C@H]1O` [Vancomycin]?
**A.** Antibacterial activity (MIC) [14]: 8; Antibacterial activity (MIC) (S. aureus (VISA) NRS22): 8; Antibacterial activity (MIC) [15]: ≤ 0.5

**Q.** For `Cc1cc(-c2ccccc2)cc(-c2ccccc2)[n+]1C` [Z56760026, 1,2-Dimethyl-4,6-diphenylpyridin-1-ium], which Kd ([3]; read-out: Lipid II binding Kd) is on record?
**A.** Its Kd is 37 µM.

**Q.** Which “reduction in Lipid II-binding affinity compared to BAS00127538” value ([3]; from Table 1) does the source give for `CCOc1ccc(-c2cc(C=CC=C3N(C)c4ccccc4C3(C)C)o[c+](-c3ccc(OCC)cc3)c2)cc1` [BAS00127537, 2,4-Bis-(4-ethoxy-phenyl)-6-[3-(1,3,3-trimethyl-1,3-dihydro-indol-2-ylidene)-propenyl]-pyranylium] here?
**A.** Its value is ~ 15 fold.

**Q.** With `CN1/C(=C/C=C/c2cc(-c3ccccc3)cc(-c3ccccc3)[n+]2C)C(C)(C)c2ccccc21.F[B-](F)(F)F` [SF-5-219, 1-Methyl-2,4-diphenyl-6-((1E,3E)-3-(1,3,3-trimethylindolin-2-ylidene)prop-1-en-1-yl)pyridin-1-ium tetrafluoroborate] as the molecule, how does the MIC [1] read?
**A.** The MIC was 32 µg/mL.

**Q.** What about the MIC [2] of the same molecule?
**A.** Its MIC is at least 32 µg/mL.

**Q.** What about the Kd [3, 16] of the same molecule?
**A.** The Kd was 7.4 ± 3.08 µM.

**Q.** And the MIC [4]?
**A.** The MIC was 1 µg/mL.

**Q.** And the MIC [6]?
**A.** Its MIC is at least 32 µg/mL.

**Q.** And the MIC [7]?
**A.** The MIC was 8 µg/mL.

**Q.** And the MIC [8]?
**A.** Its MIC is 0.5 µg/mL.

**Q.** What about the MIC [9] of the same molecule?
**A.** The MIC was 8 µg/mL.

**Q.** What about the MIC [10] of the same molecule?
**A.** Its MIC is 1 µg/mL.

**Q.** And the MIC (P. aeruginosa ATCC 27853)?
**A.** The MIC was at least 32 µg/mL.

**Q.** What about the MIC [11] of the same molecule?
**A.** Its MIC is 32 µg/mL.

**Q.** What about the CC50 at 72 h [12] of the same molecule?
**A.** Its CC50 at 72 h is 0.25 µg/mL.

**Q.** And the MIC (E. faecium F118 (VRE))?
**A.** Its MIC is 5 µg/mL.

**Q.** And the MIC [13]?
**A.** The MIC was 32 µg/mL.

**Q.** Which MIC [1] does the source give for `CC(C)[n+]1c(/C=C/C=C2/N(C)c3ccccc3C2(C)C)cc(-c2ccccc2)cc1-c1ccccc1.F[B-](F)(F)F` [SF-5-330, 1-Isopropyl-2,4-diphenyl-6-((1E,3E)-3-(1,3,3-trimethylindolin-2-ylidene)prop-1-en-1-yl)pyridin-1-ium tetrafluoroborate] here?
**A.** The MIC was 8 µg/mL.

**Q.** What about the MIC [2] of the same molecule?
**A.** The MIC was 16 µg/mL.

**Q.** And the Kd [3, 16]?
**A.** Its Kd is 0.54 ± 0.16 µM.

**Q.** What about the MIC [4] of the same molecule?
**A.** The MIC was 1 µg/mL.

**Q.** What about the MIC (S. aureus) of the same molecule?
**A.** The MIC was 1 µg/mL.

**Q.** What about the “inhibition of macromolecular synthesis pathways” value [5] of the same molecule?
**A.** The value was “inhibited all pathways at low concentrations”.

**Q.** What about the MIC [6] of the same molecule?
**A.** The MIC was 4 µg/mL.

**Q.** What about the MIC [7] of the same molecule?
**A.** Its MIC is 8 µg/mL.

**Q.** What about the MIC [8] of the same molecule?
**A.** Its MIC is 0.5 µg/mL.

**Q.** And the MIC [9]?
**A.** The MIC was 8 µg/mL.

**Q.** And the MIC [10]?
**A.** Its MIC is 1 µg/mL.

**Q.** And the MIC (P. aeruginosa ATCC 27853)?
**A.** Its MIC is 8 µg/mL.

**Q.** What about the MIC [11] of the same molecule?
**A.** The MIC was 10 µg/mL.

**Q.** What about the CC50 at 72 h [12] of the same molecule?
**A.** Its CC50 at 72 h is 0.33 µg/mL.

**Q.** And the MIC (E. faecium F118 (VRE))?
**A.** Its MIC is 5 µg/mL.

**Q.** What about the MIC [13] of the same molecule?
**A.** Its MIC is 25.4 µg/mL.

**Q.** For `CN1/C(=C/C=C/c2cc(-c3ccccc3)cc(-c3ccccc3)[n+]2CCO)C(C)(C)c2ccccc21.F[B-](F)(F)F` [SF-5-332, 1-(2-Hydroxyethyl)-2,4-diphenyl-6-((1E,3E)-3-(1,3,3-trimethylindolin-2-ylidene)prop-1-en-1-yl)pyridin-1-ium tetrafluoroborate], which MIC [1] is on record?
**A.** Its MIC is at least 32 µg/mL.

**Q.** What about the MIC [2] of the same molecule?
**A.** Its MIC is at least 32 µg/mL.

**Q.** And the Kd [3, 16]?
**A.** Its Kd is 4.4 ± 3.02 µM.

**Q.** And the MIC [4]?
**A.** The MIC was 1 µg/mL.

**Q.** And the MIC [6]?
**A.** The MIC was at least 32 µg/mL.

**Q.** And the MIC [7]?
**A.** The MIC was 20.2 µg/mL.

**Q.** And the MIC [8]?
**A.** Its MIC is 1 µg/mL.

**Q.** And the MIC [9]?
**A.** Its MIC is 20.2 µg/mL.

**Q.** What about the MIC [10] of the same molecule?
**A.** Its MIC is 1 µg/mL.

**Q.** And the MIC (P. aeruginosa ATCC 27853)?
**A.** The MIC was at least 32 µg/mL.

**Q.** What about the MIC [11] of the same molecule?
**A.** The MIC was at least 32 µg/mL.

**Q.** And the CC50 at 72 h [12]?
**A.** The CC50 at 72 h was 0.8 µg/mL.

**Q.** And the MIC (E. faecium F118 (VRE))?
**A.** The MIC was 8 µg/mL.

**Q.** What about the MIC [13] of the same molecule?
**A.** The MIC was at least 32 µg/mL.
